Among the data in ChEMBL document CHEMBL1145778, “Novel alpha-melanocyte stimulating hormone peptide analogues with high candidacidal activity” (2003) are inhibition values, retold here.

Non-standard residues stand in square brackets, D forms with d. Residues, ends and D or L forms follow the SMILES beside them. d2Nal = N[C@H](Cc1ccc2ccccc2c1)C(=O)O

This test has as its system Candida albicans. Nature of the test: Inhibition of Candida albicans at 100 uM concentration. The format is functional. Summed up: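 Five C. albicans clinical isolates plus ATCC 24433, grown 48 h at 32 °C in Sabouraud dextrose broth to stationary phase, washed in distilled water. 1×10^6 yeast in water exposed to peptide at 10^-4 M final, 2 h at 37 °C; water controls. Diluted to ~100 organisms/mL, 1 mL plated on blood agar, 48 h at 37 °C, colonies counted. Triplicates.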
For orientation: inhibition means the share of the control response that was lost under treatment. A higher inhibition goes with a strong effect. Consider `CC(C)[C@H](NC(=O)[C@H](CO)NC(=O)[C@H](CCCCN)NC(=O)CNC(=O)[C@H](Cc1c[nH]c2ccccc12)NC(=O)[C@H](CCCN=C(N)N)NC(=O)[C@@H](Cc1ccc2ccccc2c1)NC(=O)[C@@H](N)Cc1c[nH]cn1)C(N)=O`, for which 100 µM produced 73.9% inhibition.
The figure for `CC(C)[C@H](NC(=O)[C@H](Cc1ccccc1)NC(=O)[C@H](CCCCN)NC(=O)CNC(=O)[C@H](Cc1c[nH]c2ccccc12)NC(=O)[C@H](CCCNC(=N)N)NC(=O)[C@H](Cc1ccccc1)NC(=O)[C@@H](N)Cc1cnc[nH]1)C(N)=O` is 97.5%; for `CC(C)[C@H](NC(=O)[C@H](Cc1ccccc1)NC(=O)[C@H](CCCCN)NC(=O)CNC(=O)[C@H](Cc1c[nH]c2ccccc12)NC(=O)[C@H](CCCN=C(N)N)NC(=O)[C@@H](Cc1ccc2ccccc2c1)NC(=O)[C@@H](N)Cc1c[nH]cn1)C(N)=O` it is 67.7%.
The figure for `CC(C)[C@H](NC(=O)[C@@H](C)NC(=O)[C@H](CCCCN)NC(=O)CNC(=O)[C@H](Cc1c[nH]c2ccccc12)NC(=O)[C@H](CCCN=C(N)N)NC(=O)[C@@H](Cc1ccc2ccccc2c1)NC(=O)[C@@H](N)Cc1c[nH]cn1)C(N)=O` is 28%; for `CC(C)[C@@H](NC(=O)[C@H]1CCCN1C(=O)[C@H](CCCCN)NC(=O)CNC(=O)[C@H](Cc1c[nH]c2ccccc12)NC(=O)[C@H](CCCN=C(N)N)NC(=O)[C@H](Cc1ccccc1)NC(=O)[C@@H](N)Cc1c[nH]cn1)C(N)=O` it is 82.5%; for `CC(C)[C@H](NC(=O)[C@@H](Cc1ccccc1)NC(=O)[C@H](CCCCN)NC(=O)CNC(=O)[C@H](Cc1c[nH]c2ccccc12)NC(=O)[C@H](CCCN=C(N)N)NC(=O)[C@@H](Cc1ccc2ccccc2c1)NC(=O)[C@@H](N)Cc1c[nH]cn1)C(N)=O` it is 99.7%.
The figure for `CC(C)[C@H](NC(=O)[C@H](C)NC(=O)[C@H](CCCCN)NC(=O)CNC(=O)[C@H](Cc1c[nH]c2ccccc12)NC(=O)[C@H](CCCN=C(N)N)NC(=O)[C@@H](Cc1ccc2ccccc2c1)NC(=O)[C@@H](N)Cc1c[nH]cn1)C(N)=O` is 69.2%.
The compound `CC(C)[C@H](NC(=O)[C@H](CC(=O)O)NC(=O)[C@H](CCCCN)NC(=O)CNC(=O)[C@H](Cc1c[nH]c2ccccc12)NC(=O)[C@H](CCCN=C(N)N)NC(=O)[C@H](Cc1ccccc1)NC(=O)[C@@H](N)Cc1c[nH]cn1)C(N)=O` came in with an inhibition at 100 µM of 15.7%.
The figure for `CC(C)[C@H](NC(=O)[C@H](CCCCN)NC(=O)[C@H](CCCCN)NC(=O)CNC(=O)[C@H](Cc1c[nH]c2ccccc12)NC(=O)[C@H](CCCN=C(N)N)NC(=O)[C@@H](Cc1ccc2ccccc2c1)NC(=O)[C@@H](N)Cc1c[nH]cn1)C(N)=O` is 83.8%; for `CC(C)[C@H](NC(=O)[C@H]1CCCN1C(=O)[C@H](CCCCN)NC(=O)CNC(=O)[C@H](Cc1c[nH]c2ccccc12)NC(=O)[C@H](CCCN=C(N)N)NC(=O)[C@@H](Cc1ccccc1)NC(=O)[C@@H](N)Cc1c[nH]cn1)C(N)=O` it is 80.5%; for `CC(C)[C@H](NC(=O)[C@@H](CC(=O)O)NC(=O)[C@H](CCCCN)NC(=O)CNC(=O)[C@H](Cc1c[nH]c2ccccc12)NC(=O)[C@H](CCCN=C(N)N)NC(=O)[C@@H](Cc1ccccc1)NC(=O)[C@@H](N)Cc1c[nH]cn1)C(N)=O` it is 3.7%.
`CC(C)[C@H](NC(=O)[C@H](C)NC(=O)[C@H](CCCCN)NC(=O)CNC(=O)[C@H](Cc1c[nH]c2ccccc12)NC(=O)[C@H](CCCN=C(N)N)NC(=O)[C@H](Cc1ccccc1)NC(=O)[C@@H](N)Cc1c[nH]cn1)C(N)=O`: the inhibition at 100 µM was found to be 46.1%.
The figure for `CC(C)[C@H](NC(=O)[C@H](CCC(=O)O)NC(=O)[C@H](CCCCN)NC(=O)CNC(=O)[C@H](Cc1c[nH]c2ccccc12)NC(=O)[C@H](CCCN=C(N)N)NC(=O)[C@@H](Cc1ccc2ccccc2c1)NC(=O)[C@@H](N)Cc1c[nH]cn1)C(N)=O` is 32.3%; for `CC(C)[C@H](NC(=O)[C@H](CC(=O)O)NC(=O)[C@H](CCCCN)NC(=O)CNC(=O)[C@H](Cc1c[nH]c2ccccc12)NC(=O)[C@H](CCCN=C(N)N)NC(=O)[C@@H](Cc1ccc2ccccc2c1)NC(=O)[C@@H](N)Cc1c[nH]cn1)C(N)=O` it is 16.8%.
The figure for `CC(C)[C@H](NC(=O)[C@@H](Cc1ccccc1)NC(=O)[C@H](CCCCN)NC(=O)CNC(=O)[C@H](Cc1c[nH]c2ccccc12)NC(=O)[C@H](CCCN=C(N)N)NC(=O)[C@@H](Cc1ccccc1)NC(=O)[C@@H](N)Cc1c[nH]cn1)C(N)=O` is 89.6%.
Compound `CC(C)[C@H](NC(=O)[C@@H](C)NC(=O)[C@H](CCCCN)NC(=O)CNC(=O)[C@H](Cc1c[nH]c2ccccc12)NC(=O)[C@H](CCCN=C(N)N)NC(=O)[C@H](Cc1ccccc1)NC(=O)[C@@H](N)Cc1c[nH]cn1)C(N)=O` had an inhibition at 100 µM of 12.8%.
The figure for `CC(C)[C@H](NC(=O)[C@@H](Cc1ccccc1)NC(=O)[C@H](CCCCN)NC(=O)CNC(=O)[C@H](Cc1c[nH]c2ccccc12)NC(=O)[C@H](CCCN=C(N)N)NC(=O)[C@H](Cc1ccccc1)NC(=O)[C@@H](N)Cc1c[nH]cn1)C(N)=O` is 90.8%; for `CC(C)[C@H](NC(=O)CNC(=O)[C@H](CCCCN)NC(=O)CNC(=O)[C@H](Cc1c[nH]c2ccccc12)NC(=O)[C@H](CCCN=C(N)N)NC(=O)[C@@H](Cc1ccc2ccccc2c1)NC(=O)[C@@H](N)Cc1c[nH]cn1)C(N)=O` it is 36.2%.
Turning to `CC(C)[C@H](NC(=O)[C@@H](CC(=O)O)NC(=O)[C@H](CCCCN)NC(=O)CNC(=O)[C@H](Cc1c[nH]c2ccccc12)NC(=O)[C@H](CCCN=C(N)N)NC(=O)[C@H](Cc1ccccc1)NC(=O)[C@@H](N)Cc1c[nH]cn1)C(N)=O`, the inhibition at 100 µM came to 5.9%.
Consider `CC(C)[C@H](NC(=O)[C@H](Cc1ccccc1)NC(=O)[C@H](CCCCN)NC(=O)CNC(=O)[C@H](Cc1c[nH]c2ccccc12)NC(=O)[C@H](CCCN=C(N)N)NC(=O)[C@@H](Cc1ccccc1)NC(=O)[C@@H](N)Cc1c[nH]cn1)C(N)=O`, for which testing at 100 µM gave an inhibition of 77.7%.
In turn, `CC(C)[C@H](NC(=O)[C@@H]1CCCN1C(=O)[C@H](CCCCN)NC(=O)CNC(=O)[C@H](Cc1c[nH]c2ccccc12)NC(=O)[C@H](CCCN=C(N)N)NC(=O)[C@@H](Cc1ccc2ccccc2c1)NC(=O)[C@@H](N)Cc1c[nH]cn1)C(N)=O` (H-H[d2Nal]RWGKPV-NH2) gave an inhibition at 100 µM of 95.3%.
As to H-HFRWGAPV-NH2, 100 µM produced 26.2% inhibition.
H-HFRWGKEV-NH2 registered an inhibition at 100 µM of 11.2%.
In the case of H-HFRWGKGV-NH2, at 100 µM the inhibition was 41.8%.
The figure for H-HFRWGKKV-NH2 is 41%; for H-HFRWGKPA-NH2 it is 68.4%.
The figure for H-HFRWGKPL-NH2 is 87.4%.
H-HFRWGKSV-NH2 came in with an inhibition at 100 µM of 32.3%.
